Results gathered from unrelated publications.
Compare with care: the assays were run in different laboratories.
Read-out: cell growth or viability

| SMILES | cell line | test | conditions | endpoint | value |
| --- | --- | --- | --- | --- | --- |
| COc1cc(-c2ccc(-c3ccc(C(=N)N)nc3)s2)cc(OC)c1OC | SNB-19 | SRB |  | GI50 | 4730 nM |
| COC(=O)c1c(C)ncn1CC(c1c[nH]c2ccccc12)c1c[nH]c2ccccc12 | HaCaT | MTS | 20 µM, 24 h | inhibition | 9.7% |
| Cc1cc(Nc2ncc(Cl)c(Nc3ccccc3S(=O)(=O)C(C)C)n2)c(OC(C)C)cc1C1CCNCC1 | KARPAS-299 | MTT | 0.55556 µg/mL, 72 h | inhibition | 73.4% |
| COC(=O)c1c(C)ncn1CC(c1c[nH]c2cc(Br)ccc12)c1c[nH]c2cc(Br)ccc12 | HaCaT | MTS | 20 µM, 24 h | inhibition | 28.8% |
| CN1C[C@H](C(=O)N[C@]2(C)O[C@@]3(O)[C@@H]4CCCN4C(=O)[C@H](Cc4ccccc4)N3C2=O)C[C@@H]2c3cccc4[nH]cc(c34)C[C@H]21 | WI-38 | MTT | 72 h | EC50 | 80000 nM |
| COc1cc(Nc2nccc(-c3cnn4nc(OC)ccc34)n2)cc(C(F)(F)F)c1 | HCC1569 | ATP luminescence |  | IC50 | > 3000 nM |
| COc1cccc(Oc2ccccc2NC(=O)CNC(=O)c2cccc3ccccc23)c1 | SNB-19 | SRB | 48 h | GI50 | 617 nM |
| CCc1ncn(CC(c2c[nH]c3ccc(C)cc23)c2c[nH]c3ccc(C)cc23)c1C(=O)OC | HaCaT | MTS | 20 µM, 24 h | inhibition | 23% |
| Cc1cc(C)cc(COc2cc3c(cc2OCc2cc(C)cc(C)c2)C2CC(O)(Cc4cn(CCCCCCNc5ccc6c(c5)C(=O)N(C5CCC(=O)NC5=O)C6=O)nn4)CC(C)N2CC3)c1 (stereo not shown) | ASPC1 | MTT |  | IC50 | 1230 nM |
| C[C@@H](Oc1cc(-c2cnn(C3CCNCC3)c2)cnc1N)c1c(Cl)ccc(F)c1Cl | KARPAS-299 | MTT | 0.008 µg/mL, 72 h | inhibition | 27.5% |
| C/C=C/C(=O)Nc1ccc(CCn2cc(C[C@@]3(O)C[C@@H]4c5cc(OCc6cc(C)cc(C)c6)c(OCc6cc(C)cc(C)c6)cc5CCN4[C@@H](C)C3)nn2)cc1 | ASPC1 | MTT |  | IC50 | 870 nM |
| CC(C)=CCC[C@](C)(O)[C@H]1CC[C@]2(C)[C@@H]1[C@H](O)C[C@@H]1[C@@]3(C)CC[C@H](O[C@@H]4O[C@H](CO)[C@@H](O)[C@H](O)[C@H]4O[C@@H]4O[C@H](CO)[C@@H](O)[C@H](O)[C@H]4O)C(C)(C)[C@@H]3CC[C@]12C | NCI-H358 | MTT | 72 h | IC20 | > 100000 nM |
| Cc1cc(C)cc(COc2cc3c(cc2OCc2cc(C)cc(C)c2)[C@H]2C[C@](O)(Cc4cn(Cc5cc(C(F)(F)F)cc(C(F)(F)F)c5)nn4)C[C@H](C)N2CC3)c1 | ASPC1 | MTT |  | IC50 | 836 nM |
| COC(C)(C)CCC[C@](C)(O)[C@H]1CC[C@]2(C)[C@@H]1[C@H](O)C[C@@H]1[C@@]3(C)CC[C@H](O)C(C)(C)[C@@H]3CC[C@]12C | NCI-H358 | MTT | 72 h | IC20 | 4480 nM |
| C=CC(=O)Nc1ccc(Cn2cc(C[C@@]3(O)C[C@@H]4c5cc(OCc6cc(C)cc(C)c6)c(OCc6cc(C)cc(C)c6)cc5CCN4[C@@H](C)C3)nn2)cc1 | ASPC1 | MTT |  | IC50 | 481 nM |
| COc1ccc(-c2ccc(-c3ccc(C(=N)N)nc3)s2)cc1Cl | SNB-19 | SRB |  | GI50 | 1700 nM |
| Cc1cc(C)cc(COc2cc3c(cc2OCc2cc(C)cc(C)c2)[C@H]2C[C@](O)(Cc4cn(CC5CC5)nn4)C[C@H](C)N2CC3)c1 | ASPC1 | MTT |  | IC50 | 612 nM |
| N=C(N)c1ccc(OCCCCCOc2ccc(C(=N)N)cc2)cc1 | HaCaT | MTS | 20 µM, 24 h | inhibition | 11.2% |
| Cc1cc(C)cc(COc2cc3c(cc2OCc2cc(C)cc(C)c2)[C@H]2C[C@](O)(Cc4cn(Cc5cnccn5)nn4)C[C@H](C)N2CC3)c1 | ASPC1 | MTT |  | IC50 | 753 nM |
| COC(=O)c1c(C)ncn1CC(c1cn(C)c2ccccc12)c1cn(C)c2ccccc12 | HaCaT | MTS | 20 µM, 24 h | inhibition | 12.6% |
| CC(C)C[C@H](NC(=O)[C@H](Cc1ccccc1)NC(=O)c1cnccn1)B(O)O | HEC-1-A | ATP luminescence |  | IC50 | 17 nM |
| Cc1cc(C)cc(COc2cc3c(cc2OCc2cc(C)cc(C)c2)C2CC(O)(Cc4cn(CCOCCOCCOCCNC(=O)CNc5ccc6c(c5)C(=O)N(C5CCC(=O)NC5=O)C6=O)nn4)CC(C)N2CC3)c1 (stereo not shown) | ASPC1 | MTT |  | IC50 | > 5000 nM |
